Screening data from PubChem.
TRPC4 act – opens the mouse TRPC4 cation channel; B-score at 10 µM; 310,000 tested, 0.49% active; Q9QUQ5; HEK293 TRPC4beta/mu-opioid, Fluo4 calcium fluorescence; stronger effect = higher value;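 active = B-score above 5 SD of library B-scores, and initial fluorescence ratio not above library mean plus 5 SD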;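 note: positive B-score marks a calcium rise read as TRPC4 activation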
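System: HEK293 cells stably co-expressing mouse TRPC4beta and mu-opioid receptor; Schedule: Fluo4 dye loading 45 min at room temperature, 110 s recording; Detection: Fluo4 fluorescence, kinetic; Evaluation: B-scored integrated calcium fluorescence ratio; Controls: buffer (low) and maximal DAMGO (high).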
TRPC4 PAM – allosterically enhances the mouse TRPC4 cation channel; HEK293 TRPC4beta/mu-opioid, DAMGO EC20, Fluo-4 Ca2+ flux; stronger effect = higher value; 310,000 tested, 0.42% active; B-score at 10 µM; AID 2227;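 active = B-score of calcium response area above 5 SD of library B-scores, with initial fluorescence ratio within 5 SD of library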;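 note: B-score of integrated fluorescence ratio over time as area under calcium response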
TRPC4 inh – blocks the mouse TRPC4 cation channel | 300,000 tested, 0.39% active | HEK293 TRPC4beta/mu-opioid, DAMGO-evoked Fluo4 calcium flux; stronger effect = lower value | B-score at 10 µM;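 active = B-score over 3 SD under the library average, no early fluorescence shift, positive overall ratio signal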
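Test system – stable TRPC4beta/mu-opioid receptor HEK293 cells · Probe or stimulus – DAMGO, a submaximal dose followed by a maximal one · Dosing – one concentration per compound · Signal – Fluo4 calcium fluorescence by kinetic imaging, 5 s 1 Hz baseline · Evaluation – per-well B score of integrated baseline-normalized Fluo4 ratio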
TRPC6 act – mouse TRPC6 channel activation; 310,000 tested, 0.13% active; B-score at 10 µM; HEK293-TRPC6 membrane potential dye fluorescence; stronger effect = higher value; AID 2550; Q61143;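 active = B-score of the integrated fluorescence ratio above library mean plus 3 SD, and starting fluorescence ratio within library mean plus 5 SD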;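 note: higher score means more depolarization so channel activation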
TRPC6 inh – mouse TRPC6 channel inhibition. HEK293-TRPC6, membrane potential dye, ACh-evoked depolarization; stronger effect = lower value. B-score at 10 µM. 310,000 tested, 1.1% active. AID 2553;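 active = B-score under library mean minus 3 SD, initial fluorescence not abnormally high, positive integrated signal ratio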;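 note: B-score derived from integrated fluorescence ratio over the kinetic read; more negative B-score means stronger inhibition of depolarization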
TRPC4 spec 2 – mouse TRPC4 off-target activity of TRPC6 inhibitors, second screen | HEK293 TRPC4/MOR, membrane potential dye fluorescence; channel activated by saturating DAMGO dose | shares compounds with TRPC6 inh | 920 tested, 42% active | inhibition, % at 10 µM;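 active = compounds whose fluorescence signal differed from control wells by over 3 SD, either direction, in both duplicate plates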
TRPC4 spec – selectivity of TRPC6 inhibitors: effect on mouse TRPC4; shares compounds with TRPC6 inh; HEK293 TRPC4/mu-opioid, membrane potential fluorescence; activity change, negative = inhibition, % at 10 µM; 920 tested, 61% active; AID 2777;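 active = rise or fall in signal beyond 3 SD of buffer-only wells in both replicate plates, either sign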;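 note: integrated kinetic ratio of fluorescence range over baseline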
HEK293 MPD ctr 2-1 – parental HEK293 nonspecific activity of TRPC6 inhibitors, second screen | shares compounds with TRPC6 inh | parental HEK293 membrane potential dye fluorescence; maximal acetylcholine challenge after compound addition | signal change vs control, % at 10 µM | 920 tested, 31% active | AID 2779;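 active = membrane potential signal moving either way by over 3 SD of the maximum-effect control, in both duplicate plates, meaning non-specific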
HEK293 MPD ctr-1 – counter-screen for TRPC6 inhibitors: effect in parental HEK293 cells | shares compounds with TRPC6 inh | parental HEK293 membrane potential dye fluorescence | membrane potential signal change, % at 10 µM | 920 tested, 60% active | AID 2780;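 active = membrane potential signal shifting up or down by more than 3 SD of buffer-only wells, on both duplicate plates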
HEK293 MPD ctr-2 – counter-screen for TRPC6 modulators: effect in parental HEK293 cells; shares compounds with TRPC6 inh; membrane potential dye fluorescence; membrane potential signal change, % at 10 µM; 2,400 tested, 51% active;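 active = membrane potential signal moves up or down beyond 5 SD from buffer-only wells, on both duplicate plates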
HEK293 MPD ctr 2-2 – second counter-screen for TRPC6 modulators: effect in parental HEK293 cells. inhibition, % at 10 µM. membrane potential dye fluorescence; after compound, maximal acetylcholine stimulation. shares compounds with TRPC6 inh. 2,400 tested, 14% active;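 active = membrane potential signal drops by more than 5 SD from the mean control signal, in both duplicate plates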;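 note: plate controls were acetylcholine ECmax control wells for no effect and buffer only wells for full effect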
TRPC4 ctr mod – tests whether TRPC6 modulators also affect mouse TRPC4; shares compounds with TRPC6 inh; HEK293 TRPC4/mu-opioid, membrane potential fluorescence; percent change from control (negative = decrease, positive = increase), % at 10 µM; 2,400 tested, 69% active; AID 488927;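 active = membrane potential signal moved up or down beyond 5 SD of buffer control wells, in both duplicate plates, actives on both sides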;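 note: plate controls were assay buffer wells for no effect and DAMGO maximal-effect wells for full effect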
TRPC4 ctr inh 2 – second check of whether TRPC6 modulators also affect mouse TRPC4. shares compounds with TRPC6 inh. HEK293 TRPC4/mu-opioid, membrane potential dye fluorescence; stimulated with maximal-effect DAMGO. inhibition, % at 10 µM. 2,400 tested, 55% active. AID 488928;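 active = drop in membrane potential signal beyond 5 SD of the control wells in both duplicate plates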;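 note: TRPC4 counter screen for TRPC6 hits run under conditions tuned for TRPC6 not TRPC4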
TRPC6 block conf – mouse TRPC6 inhibitor confirmation. inhibition, % at 10 µM. HEK293-TRPC6, membrane potential dye, ACh-evoked depolarization. 3,300 tested, 43% active. shares compounds with TRPC6 inh;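 active = fluorescence ratio falls more than 5 SD below the full-stimulation control mean, in both duplicate runs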;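 note: integrated fluorescence ratio of peak minus minimum over baseline after agonist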
TRPC6 act confirm – confirmation of mouse TRPC6 activators; shares compounds with TRPC6 inh; HEK293-TRPC6 membrane potential dye fluorescence, FDSS; activation, % at 10 µM; 2,800 tested, 11% active;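 active = ratio signal rise beyond 5 SD above unstimulated control wells' mean, seen in both duplicate runs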;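 note: plate controls were buffer EC0 wells for no effect and acetylcholine ECmax response for full effect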
Active calls of the source: *; i = inactive; / = no result given; + = active, no number. Hits are enriched below; roughly 2.3% of the tested compounds scored in any of these assays.

SMILES	TRPC4 act	TRPC4 PAM	TRPC4 inh	TRPC6 act	TRPC6 inh	HEK293 MPD ctr-2	HEK293 MPD ctr 2-2	TRPC4 ctr mod	TRPC4 ctr inh 2	TRPC6 block conf	TRPC6 act confirm	others
COc1ccc(NC(=O)n2nc(OC(=O)c3cccs3)cc2N)cc1	i	i	i	i	i	/	/	/	/	/	/
O=C(C1=COCCO1)N1CCN(C(c2ccccc2)c2ccccc2)CC1	i	i	i	i	-7*	/	/	/	/	i	/	TRPC4 spec 2=i;TRPC4 spec=1.6%*;HEK293 MPD ctr 2-1=i;HEK293 MPD ctr-1=1.7%*
CCOC(=O)N1CCC(Nc2ccc3nnc(-c4ccccc4)n3n2)CC1	i	i	i	i	-5.5*	i	i	i	i	68%*	/
COc1cc(C)ccc1S(=O)(=O)NC1CC(C)(C)NC(C)(C)C1	i	i	i	i	i	/	/	/	/	/	/
CC(C)(C)C(=O)N(Cc1ccc(Cl)cc1)Cc1cccnc1	i	i	i	i	i	/	/	/	/	/	/
CN1CCN(c2ccc([N+](=O)[O-])cc2/C=N/NC(=O)c2ccc(F)cc2)CC1	i	i	i	i	-6*	-174%*	i	-34%*	i	i	i
CC(=O)c1cccc(NC(=O)c2cc3nc(C)cc(C)n3n2)c1	i	i	i	i	-5.1*	i	i	i	i	i	i
CN(C)CCn1c(=O)n(Cc2ccccc2)c(=O)c2c3c(sc21)CCCCC3	i	i	i	i	i	/	/	/	/	/	/
C=CCN(CC=C)CCOc1ccc2ccccc2c1	i	i	i	i	i	/	/	/	/	/	/
COc1cc(/C=C2\S/C(=N/S(=O)(=O)Cc3ccccc3)NC2=O)c([N+](=O)[O-])cc1OC	i	i	i	i	i	/	/	/	/	/	/
CCN(CC)CCNC1=NCCn2c1cc1cc(OC)ccc12	i	i	i	i	-6.7*	-146%*	i	-28%*	44%*	i	i
O=C1c2ccccc2C(=O)c2c1cccc2N1CCCC1	i	i	i	i	i	/	/	/	/	/	/
Nc1nc(N2CCN(C(=O)c3ccco3)CC2)nc2ccccc12	i	i	i	i	-7.5*	/	/	/	/	i	i	TRPC4 spec 2=i;TRPC4 spec=-23%*;HEK293 MPD ctr 2-1=i;HEK293 MPD ctr-1=-412%*
Cc1ccc(-n2c(-c3ccc(Cl)cc3)c[n+]3c2CCC3)cc1	i	i	i	i	-5.2*	i	i	i	46%*	i	i
CCOC(=O)c1ccc2c(c1)n(CCCS(=O)(=O)[O-])c(/C=C/c1ccc(Cl)cc1)[n+]2CC	i	i	i	i	-7.4*	-333%*	i	-60%*	61%*	58%*	i
CCOC(=O)C1CCN(c2nc3ccccc3nc2C(C#N)C(=O)OC(C)COC)CC1 (stereo not drawn)	i	i	i	i	i	/	/	/	/	/	/
CCCCc1cc(=O)oc2cc(C)cc(OCC(=O)NCc3ccncc3)c12	i	i	i	i	-7.4*	i	i	i	i	i	i
O=C(c1cccc(F)c1)N1CCN(S(=O)(=O)c2ccc(C(F)(F)F)cc2)CC1	i	i	/	14*	-12*	i	i	i	i	62%*	72%*
O=C1c2ccccc2C(=O)N1CCCc1nc(-c2ccccn2)no1	i	i	i	i	-5*	i	i	i	i	i	i
COc1cccc(C(=O)NCc2ccco2)c1	i	i	i	i	i	/	/	/	/	/	/
COc1ccc(OC)c(S(=O)(=O)N2CCC(C(=O)Nc3cccc(C(F)(F)F)c3)CC2)c1	i	i	i	i	i	/	/	/	/	/	/
COc1cccc(OC)c1C(=O)NCCc1ccccc1	i	i	i	i	i	/	/	/	/	/	/
COCCCn1c(SCC(=O)Nc2sc3c(c2C#N)CCCC3)nnc1-c1ccncc1	i	i	i	i	i	/	/	/	/	/	/
COc1cc(/C=C/C(=O)CC(=O)/C=C/c2ccc(O)c(OC)c2)ccc1O	84*	i	i	75*	i	+	i	380%*	i	i	524%*
CCOC(=O)c1cnc2ccc(C)cc2c1Nc1ccc(N2CCOCC2)cc1	i	i	i	i	-5.7*	-154%*	68%*	-32%*	44%*	68%*	i
N=c1c(C(=O)NCCN2CCOCC2)cc2c(=O)n3ccccc3nc2n1CCc1ccccc1	i	i	i	i	-7.8*	/	/	/	/	99%*	i	TRPC4 spec 2=64%*;TRPC4 spec=-20%*;HEK293 MPD ctr 2-1=-78%*;HEK293 MPD ctr-1=-246%*
CC(C)(C)n1nnnc1C(c1ccccc1)N1CCc2ccccc2C1 (stereo not drawn)	i	i	i	i	-7.6*	/	/	/	/	i	i	TRPC4 spec 2=i;TRPC4 spec=12%*;HEK293 MPD ctr 2-1=i;HEK293 MPD ctr-1=6.8%*
C[n+]1ccccc1/C=C/c1ccc(F)c(F)c1	i	i	i	i	-7.2*	/	/	/	/	80%*	i	TRPC4 spec 2=i;TRPC4 spec=-34%*;HEK293 MPD ctr 2-1=34%*;HEK293 MPD ctr-1=-596%*
